Laboratory results reported in ChEMBL document CHEMBL1949548, “A β-tryptase inhibitor with a tropanylamide scaffold to improve in vitro stability and to lower hERG channel binding affinity” (Bioorg Med Chem Lett, 2012).

Tests used:
[1] = molecular target: Voltage-gated inwardly rectifying potassium channel KCNH2 (Homo sapiens, UniProt Q12809); experiment: Inhibition of human ERG by whole-cell patch clamp electrophysiology assay
How it was run: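 hERG potassium channel expressed in Chinese hamster ovary cells; channel currents recorded by whole-cell patch clamp electrophysiology.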

[2] = Inhibition of human tryptase-beta using S-2366 as substrate by chromogenic assay
Cytochrome P450 2D6 = Cytochrome P450 2D6 (Homo sapiens, UniProt P10635); experiment: Inhibition of human CYP2D6 using dexotromethorphan as substrate by LC-MS/MS analysis; assay type: ADME
How it was run: (§1)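 Direct-acting CYP inhibition was run in human liver microsomes. Activity was read by LC–MS/MS of marker-substrate turnover: midazolam for CYP3A4 and dexotromethorphan for CYP2D6. IC50 values were derived.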

Cytochrome P450 3A4 = Cytochrome P450 3A4 (Homo sapiens, UniProt P08684); experiment: Inhibition of human CYP3A4 using midazolam as substrate by LC-MS/MS analysis; assay type: ADME; how it was run: as §1
[3] = Metabolic stability in human liver microsomes after 20 mins; assay type: ADME, Microsome
How it was run: (§2)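 Liver microsomal fractions prepared by centrifugation. Compound incubated with the fractions for 20 min before the reaction was stopped. Stability expressed as percent of compound metabolized.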

[4] = Metabolic stability in rat liver microsomes after 20 mins; assay type: ADME, Microsome; how it was run: as §2
[5] = Chemical stability in presence of human semicarbazide-sensitive amine oxidase assessed as compound remaining; assay type: physicochemical
How it was run: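 Human semicarbazide-sensitive amine oxidase (hSSAO) stability read as percent of compound remaining after 24 h.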

hERG (KCNH2) [6] = molecular target: T1, hERG (KCNH2) (Homo sapiens, UniProt Q12809); experiment: Inhibition of human ERG at 1 uM by whole-cell patch clamp electrophysiology assay
How it was run: (§3)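 hERG potassium channel expressed in Chinese hamster ovary cells. Channel currents recorded by whole-cell patch clamp electrophysiology, with percent inhibition of current reported.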

hERG (KCNH2) [7] = molecular target: T1, hERG (KCNH2); experiment: Inhibition of human ERG at 10 uM by whole-cell patch clamp electrophysiology assay; how it was run: as §3

Sequence of Cytochrome P450 2D6 (P10635 whole entry): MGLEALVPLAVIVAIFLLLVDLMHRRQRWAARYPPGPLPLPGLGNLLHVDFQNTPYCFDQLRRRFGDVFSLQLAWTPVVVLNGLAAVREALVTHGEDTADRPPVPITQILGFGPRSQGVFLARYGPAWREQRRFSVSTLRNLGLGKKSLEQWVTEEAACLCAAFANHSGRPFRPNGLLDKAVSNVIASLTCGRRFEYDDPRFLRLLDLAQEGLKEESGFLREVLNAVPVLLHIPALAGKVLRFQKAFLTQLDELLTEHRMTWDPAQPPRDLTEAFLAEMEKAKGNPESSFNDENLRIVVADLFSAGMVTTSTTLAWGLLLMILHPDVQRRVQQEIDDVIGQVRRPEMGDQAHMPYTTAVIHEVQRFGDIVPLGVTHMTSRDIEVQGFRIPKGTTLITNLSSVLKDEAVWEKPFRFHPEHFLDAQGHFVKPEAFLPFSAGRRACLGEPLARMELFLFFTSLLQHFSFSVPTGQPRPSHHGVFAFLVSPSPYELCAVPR
T1 sequence (Q12809 whole entry): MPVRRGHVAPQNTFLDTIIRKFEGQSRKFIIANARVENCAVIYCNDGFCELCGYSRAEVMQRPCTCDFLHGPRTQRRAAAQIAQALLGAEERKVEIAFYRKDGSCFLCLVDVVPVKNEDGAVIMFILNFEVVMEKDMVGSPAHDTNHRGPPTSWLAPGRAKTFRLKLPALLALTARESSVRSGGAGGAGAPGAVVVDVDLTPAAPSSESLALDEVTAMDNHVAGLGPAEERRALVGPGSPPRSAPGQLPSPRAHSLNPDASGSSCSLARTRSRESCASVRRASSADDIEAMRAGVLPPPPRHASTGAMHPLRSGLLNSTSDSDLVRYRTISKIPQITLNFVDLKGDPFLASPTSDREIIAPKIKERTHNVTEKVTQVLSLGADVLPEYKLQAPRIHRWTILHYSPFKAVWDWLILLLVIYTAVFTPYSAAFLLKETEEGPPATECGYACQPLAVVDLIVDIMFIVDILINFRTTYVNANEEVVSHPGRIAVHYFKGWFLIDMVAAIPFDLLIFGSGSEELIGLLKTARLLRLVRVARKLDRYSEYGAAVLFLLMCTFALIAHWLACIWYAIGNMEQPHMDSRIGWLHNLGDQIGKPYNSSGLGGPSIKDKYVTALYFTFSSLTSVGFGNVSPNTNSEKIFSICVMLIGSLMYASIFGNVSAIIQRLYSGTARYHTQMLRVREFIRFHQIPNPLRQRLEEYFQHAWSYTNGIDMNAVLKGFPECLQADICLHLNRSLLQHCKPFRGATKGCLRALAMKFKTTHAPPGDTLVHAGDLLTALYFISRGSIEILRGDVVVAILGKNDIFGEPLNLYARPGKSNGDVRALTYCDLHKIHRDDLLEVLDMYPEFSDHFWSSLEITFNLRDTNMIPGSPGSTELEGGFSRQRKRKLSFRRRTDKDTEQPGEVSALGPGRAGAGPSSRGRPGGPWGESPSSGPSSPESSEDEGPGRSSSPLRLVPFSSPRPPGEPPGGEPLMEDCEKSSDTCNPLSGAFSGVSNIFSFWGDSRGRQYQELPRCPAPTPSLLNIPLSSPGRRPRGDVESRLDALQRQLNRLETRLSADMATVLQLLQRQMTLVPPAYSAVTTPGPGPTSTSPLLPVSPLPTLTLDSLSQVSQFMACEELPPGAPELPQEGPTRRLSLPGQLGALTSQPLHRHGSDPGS
Sequence of Cytochrome P450 3A4 (P08684 whole entry): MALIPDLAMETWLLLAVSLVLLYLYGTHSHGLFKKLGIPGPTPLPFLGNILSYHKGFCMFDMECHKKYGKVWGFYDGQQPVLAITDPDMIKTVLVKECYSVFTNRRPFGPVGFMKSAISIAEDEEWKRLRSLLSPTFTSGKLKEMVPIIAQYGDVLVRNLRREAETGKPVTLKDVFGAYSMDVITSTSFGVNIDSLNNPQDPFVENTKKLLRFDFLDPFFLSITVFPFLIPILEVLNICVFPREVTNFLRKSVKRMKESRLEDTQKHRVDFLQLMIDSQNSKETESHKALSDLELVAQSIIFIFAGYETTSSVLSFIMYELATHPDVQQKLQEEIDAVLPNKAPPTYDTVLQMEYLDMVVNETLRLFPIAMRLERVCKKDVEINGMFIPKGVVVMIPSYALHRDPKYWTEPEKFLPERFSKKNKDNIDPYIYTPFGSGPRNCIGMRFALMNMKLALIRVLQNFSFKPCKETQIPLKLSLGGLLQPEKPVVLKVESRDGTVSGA
Sequence of Voltage-gated inwardly rectifying potassium channel KCNH2 (Q12809 whole entry): as the sequence (Q12809 whole entry) above

Compound	IC50 [1] [nM]	Ki [2] [nM]	IC50 (Cytochrome P450 2D6) [µM]	IC50 (Cytochrome P450 3A4) [µM]	metabolized at 20 min [3] [%]	metabolized at 20 min [4] [%]	Stability [5] [%]	inhibition at 1 µM (hERG (KCNH2) [6]) [%]	inhibition at 10 µM (hERG (KCNH2) [7]) [%]
CCCOc1sc(C(=O)N2CCC(c3cccc(CN)c3)CC2)c(C)c1Br	1000	22	2.5	4.7	26	6	70		
CCCOc1sc(C(=O)N2[C@H]3CC[C@H]2CC(c2cc(CN)ccc2F)C3)c(C)c1Br (some centres undefined)			6.9	5.3	7	0	86	14	36
